Measured values as given in ChEMBL document CHEMBL3228013 (J Med Chem, 1979).
The source made the active and inactive calls. The calls are words filed in the database; no cut-off is given here.

Tests used:
[1] = system: Mus musculus; experiment: Toxicity in mouse allografted with mouse L1210 cells at 500 mg/kg, ip; format: organism-based; parameters: dose 500 mg/kg, route intraperitoneal; settings: in vivo
Summary of the method: (§1)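 Female or male mice bearing L1210 lymphoid leukemia were tested under the NCI standard protocol. Dosing was ip, day 1 only, in aqueous Tween-80, at halved doses starting at 500 mg/kg and generally ending at 62.5 mg/kg. Mean survival time was assessed on day 30, and T/C ≥125% was taken as active.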

[2] = Half life of the compound in 1:4 D2O:[…] containing at 1 x 10^-3 M NaOD at 5 x 10^-2 M by UV-spectroscopy; format: physicochemical; settings: 1:4 D2O:Me2SO-d2 with NaOD
[3] = system: KB; experiment: Cytotoxicity against human KB cells; format: functional, cell-based
[4] = system: L1210; experiment: Antitumor activity against mouse L1210 cells allografted in mouse at 500 mg/kg, ip began on day 1 halved compound dose ended at […], ip measured on day 30; format: functional, organism-based; summary of the method: as §1
[5] = Half life of the compound in 1:1 H2O:ethylalcohol containing 6.66 x 10^-3 M NaOH at 8.3 x 10^-5 M by UV-spectroscopy; format: physicochemical; settings: 1:1 water:ethanol with NaOH
[6] = Half life of the compound in 1:1 H2O:ethylalcohol containing 2.08 x 10^-3 M NaOH at 8.3 x 10^-5 M by UV-spectroscopy; format: physicochemical; settings: 1:1 water:ethanol with NaOH
[7] = Toxicity in ip dosed mouse allografted with mouse L1210 cells; format: organism-based; settings: in vivo; summary of the method: as §1
[8] = Half life of the compound in 1:1 H2O:ethylalcohol containing 3.33 x 10^-3 M NaOH at 8.3 x 10^-5 M by UV-spectroscopy; format: physicochemical; settings: 1:1 water:ethanol with NaOH
[9] = Inhibition of wheat germ orthophosphoric monoester phosphohydrolase using 2-carboxyphenyl phosphate as substrate at 1.5 mM after 2 hrs by UV spectroscopy; settings: triticum aestivum, 1500 µM
Summary of the method: (§2)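 Wheat germ orthophosphoric monoester phosphohydrolase (2.1 units/mg toward 2-carboxyphenyl phosphate) was used. Compound at 1.5 mM was incubated in 0.15 M NaOAc pH 5.0 with glycerin at about 25–26 °C for 2 h, against a reference cell without enzyme, with UV monitoring at 290 nm. 2-Carboxyphenyl phosphate was then added to check remaining enzyme activity.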

[10] = Half life of the compound in 1:1 H2O:ethylalcohol containing 8.33 x 10^-3 M NaOH at 8.3 x 10^-5 M by UV-spectroscopy; format: physicochemical; settings: 1:1 water:ethanol with NaOH
[11] = Half life of the compound in 1:1 H2O:ethylalcohol containing 5 x 10^-3 M NaOH at 8.3 x 10^-5 M by UV-spectroscopy; format: physicochemical; settings: 1:1 water:ethanol with NaOH
[12] = Drug metabolism assessed as wheat germ orthophosphoric monoester phosphohydrolase-mediated hydrolysis at 1.5 mM by UV spectroscopy; format: ADME; settings: triticum aestivum, 1500 µM; summary of the method: as §2

Compound | Activity [1] | half-life at 50000 µM [2] [min] | Activity [3] | Activity [4] | half-life at 83 µM [5] [min] | half-life at 83 µM [6] [min] | MTD [7] [mg/kg] | half-life at 83 µM [8] [min] | inhibition (INH) [9] | half-life at 83 µM [10] [min] | half-life at 83 µM [11] [min] | Stability [12]
CCOc1ccc(NP(=O)(Oc2c(F)c(F)c(F)c(F)c2F)N(CCCl)CCCl)cc1 (configuration not stated) | Non-toxic | 8.17 | inactive | inactive |  |  |  |  |  |  |  | 
Cc1ccc(NP(=O)(Oc2c(F)c(F)c(F)c(F)c2F)N(CCCl)CCCl)cc1 (configuration not stated) | Non-toxic | 6.53 | inactive | inactive |  |  |  |  |  |  |  | 
NP(=O)(Oc1c(F)c(F)c(F)c(F)c1F)N(CCCl)CCCl (configuration not stated) |  |  | inactive | inactive | 0.717 | 2 | 31.2 | 1.33 | Not Active | 0.6 | 0.867 | Stable
O=P(Nc1ccccc1)(Oc1c(F)c(F)c(F)c(F)c1F)N(CCCl)CCCl (configuration not stated) | Non-toxic | 5.3 | inactive | inactive |  |  |  |  |  |  |  | 
